The list is not random: actives were taken first. Their share in the collection is about 2.3%.
SR-BI uptake up – SR-BI HDL lipid transfer activation; CHO ldlA[mSR-BI] cells, DiI-HDL uptake fluorescence, 3 h; 100 = double the neutral-control signal; activation, % at 12.5 µM; hit rate 0.096% among 320,000;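 active = mean replicate activation of at least 60% and every replicate at or above 60%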;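 note: 0% = median plate neutral-control signal and 100% = twice that signal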
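System: LDL receptor-deficient CHO ldlA cells overexpressing murine SR-BI | Timing: 3 h uptake period with compound, 37 °C | Medium: HEPES-buffered (25 mM, pH 7.4) F12 plus 0.5% BSA | Dosing: Single-point compound dose | Signal: Bottom-read fluorescence, 550/595 nm | Read-out: Retained DiI signal reflecting DiI-HDL uptake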
SR-BI DiI inh – mouse SR-BI HDL lipid transfer inhibition | ldlA[mSR-BI] CHO cells, DiI-HDL uptake fluorescence, 3 h | Q61009 | inhibition, % at 12.5 µM | hit rate 0.96% among 320,000;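 active = mean replicate inhibition of at least 70% and a set share of replicates each scoring 70 or more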;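 note: 0% = median of neutral control wells and 100% = median of positive control wells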
CAL PDZ FP-1 – human CAL PDZ-peptide interaction inhibition; hit rate 0.02% among 330,000; inhibition, % at 20 µM; AID 504414; purified CAL PDZ, TMR-peptide fluorescence polarization, 1 h;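 active = highest replicate inhibition of at least 40%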;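 note: plate controls were DMSO neutral control wells for no effect and unlabeled competitor peptide control wells for full effect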
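Test system: tagged CAL PDZ domain / Buffer or medium: sodium phosphate/NaCl buffer pH 7.4 with TCEP, IgG, Thesit / Reagent: TMR-labelled reporter peptide T*-PRC34 bound in PDZ groove / Compound dosing: single point, 20 µM / Schedule: 1 h incubation at room temperature before polarization reading / Technique: fluorescence polarization (mP) / Benchmarks: unlabelled peptide, DMSO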
ATG4B inhibitor – inhibitors of human ATG4B cysteine protease; Q9Y4P1; ATG4B cleavage of LC3-PLA2, NBD-HPC fluorescence, 1 h; inhibition, % at 8.33 µM; hit rate 0.51% among 340,000; in the data active = inhibition above about 40%
Target sequence (Q9Y4P1 whole entry, looked up): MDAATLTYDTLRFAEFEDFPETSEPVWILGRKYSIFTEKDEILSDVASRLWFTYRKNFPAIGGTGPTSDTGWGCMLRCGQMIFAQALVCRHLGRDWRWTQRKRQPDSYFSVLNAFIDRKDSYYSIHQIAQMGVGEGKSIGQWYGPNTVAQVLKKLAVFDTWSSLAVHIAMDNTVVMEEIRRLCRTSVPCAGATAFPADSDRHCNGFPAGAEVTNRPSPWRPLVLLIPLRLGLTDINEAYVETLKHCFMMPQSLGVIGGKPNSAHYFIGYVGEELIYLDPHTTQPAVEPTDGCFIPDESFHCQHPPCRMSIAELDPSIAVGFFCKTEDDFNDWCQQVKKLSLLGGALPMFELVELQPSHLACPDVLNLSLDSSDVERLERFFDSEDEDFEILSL
CAL PDZ FP-2 – CAL PDZ (human) peptide binding inhibition. Q9HD26. purified CAL PDZ, TMR-peptide fluorescence polarization, 1 h. inhibition, % at 24.9 µM. hit rate 0.92% among 300,000;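 active = mean inhibition of at least 30% with at least half of replicates also reaching 30%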;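 note: 0% = DMSO neutral control and 100% = excess unlabeled competitor peptide PRC23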
Active calls of the source: *; nt = no result shown.

SMILES	SR-BI uptake up	SR-BI DiI inh	CAL PDZ FP-1	ATG4B inhibitor	CAL PDZ FP-2
CC(NC(=O)c1cc(-c2ccccn2)nc2ccc(Cl)cc12)C1CCCO1 (stereo not given)	-4	4	-3	2	-6
COc1ccc(OC)c(CN2CCN(C(=O)c3cc(S(=O)(=O)Nc4ccccc4OC)ccc3C)CC2)c1	-69	69	-2	-8	-2
COc1ccc(-c2nnn(CC(=O)N(c3cccc(O)c3)C(C)C(=O)NC3CCCC3)n2)cc1OC (stereo not given)	-16	16	-2	-5	-3
CCOC(=O)C1CCCN(S(=O)(=O)c2ccc(Cl)nc2)C1 (stereo not given)	26	-26	1	1	46*
CCOC(=O)c1ccc(NC(=S)NNC(=O)c2cc(-c3cccnc3)nc3ccccc23)cc1	-15	15	-2	-17	49*
O=C(COC(=O)c1cc(S(=O)(=O)N2CCOCC2)ccc1F)c1ccccc1	-19	19	-1	-7	43*
COC(=O)c1ccc2c(c1)C(C)(C)C(/C=C/c1ccccc1O)=[N+]2C	-76	76*	nt	8	-30
COc1ccc(-c2csc(NC(=O)c3ccccc3F)n2)cc1	23	-23	1	24	nt
C=C1CC(Cn2cc(Br)c(=O)[nH]c2=O)(c2ccc(-c3ccccc3)cc2)OC1=O (stereo not given)	-18	18	1	-2	-6
O=c1c2ccccc2nc(/C=C/c2ccccc2)n1CCc1ccccc1	1	-1	-3	4	1
COc1ccc(CN2CCC3CC2c2cc(-c4cccc(C)c4)ccc23)cc1 (stereo not given)	2	-2	1	2	-1
O=C(/C=C/c1ccc(F)cc1)Nc1cccc(S(=O)(=O)N2CCOCC2)c1	-74	74*	-3	-21	-7
Cc1cc(NC(=O)/C=C/c2ccc(F)cc2)n(-c2nc3ccccc3[nH]2)n1	-65	65	-2	-4	3
C/C(=N\NC(=O)CNc1cccc2ccccc12)c1ccccc1	-16	16	0	-2	31*
Cc1cc(C(=O)NP(=O)(N2CCOCC2)N2CCOCC2)c(C)n1-c1ccc(Br)cc1	24	-24	-1	-7	-5
O=C1C(=O)c2c(ccc3ccccc23)-c2ccccc21	-32	32	1	-17	-1
CC(=O)C[C@@H](O)CC(=O)[C@@H]1OC(=O)[C@H](C)C/C=C\Cc2ccccc21	40	-40	0	10	-1
COC(=O)c1c(N2C(=O)[C@H]3[C@@H](C2=O)[C@]2(C(=O)Nc4c2ccc(C)c4C)N2CCC[C@@H]32)sc(C)c1C	11	-11	-1	1	1
CCOC(=O)/C(=N\Nc1ccccc1[N+](=O)[O-])c1csc(N)n1	-78	78*	0	11	3
Cc1ccccc1NC(=O)C1CCN(C(=O)N2CCOc3ccccc32)CC1	-2	2	-1	-2	-3
CNC(=O)COC(=O)c1cc(-c2ccco2)nc2ccccc12	1	-1	-1	1	47*
CCCCn1c(N)c(N(C)C(=O)c2cc3c(F)cccc3s2)c(=O)[nH]c1=O	19	-19	0	-7	nt
COc1ccc(C(=O)Nc2cccc(/C(C)=N/NC(=O)c3ccc([N+](=O)[O-])cc3)c2)cc1OC	-71	71*	-2	-6	1
Cc1cccc(CSc2nc3sc(C)c(C)c3c(=O)n2Cc2ccco2)c1	13	-13	0	28	-3
O=[N+]([O-])c1ccc(Cl)c(NC2=NCCCCC2)c1	19	-19	-2	-4	-1
SMILES	SR-BI uptake up	SR-BI DiI inh	CAL PDZ FP-1	ATG4B inhibitor	CAL PDZ FP-2
CCOC(=O)C1CCN(C(=O)Nc2ccc3nc(-c4ccco4)c(-c4ccco4)nc3c2)CC1	-61	61	0	3	-4
Cc1ccc(C(=O)Nc2ccc(Br)c(C(F)(F)F)c2)cc1	-72	72*	0	26	nt
CCC(C)Sc1ccc(-c2nc3cc(C)ccn3c2NC2CCCCC2)cc1 (stereo not given)	-81	81*	0	17	0
Cn1cccc1/C=N/NC(=O)CSc1nc2ccccc2[nH]1	nt	nt	nt	-5	nt
O=C(CCCSCCCC(=O)NN=Cc1ccccc1)NN=Cc1ccccc1	-33	33	0	-11	-3
COc1ccc(S(=O)(=O)N(C)C2CCN(C)CC2)cc1	263*	-263	0	-4	nt
O=C(NC(Cc1c[nH]c2ccccc12)C(=O)Nc1ccc(OC(F)(F)F)cc1)c1cccs1 (stereo not given)	18	-18	-2	-8	-3
Cc1cc(C)c2nc(NNC(=O)c3ccc(S(=O)(=O)N4CCCCC4)cc3)sc2c1	-76	76*	0	-8	1
Cc1onc(-c2ccccc2)c1C(=O)NC(=S)NNC(=O)c1ccc(O)cc1O	-85	85*	-1	5	-5
CCOC(=O)c1c(C)[nH]c(C(=O)OCc2csc(CC(=O)Nc3ccccc3C)n2)c1C	-81	81*	0	5	nt
CCOC(=O)C1(Cc2ccccc2Cl)CCN(C(=O)c2cnccn2)CC1	-17	17	0	-4	1
Cc1ccc(C(=O)C(C)OC(=O)c2nc(Cl)ccc2Cl)cc1 (stereo not given)	18	-18	-1	-1	-10
Cc1ccc(NC(=O)c2ccc(N/N=C/c3cccc(O)c3)c([N+](=O)[O-])c2)cc1	-95	95*	-1	-7	-3
CCCn1c(Sc2nnnn2-c2ccccc2)n[nH]c1=O	80*	-80	nt	0	-1
O=C(Nc1nccs1)c1ccccc1N=Cc1ccccc1	1	-1	6	-13	59*
O=C(N/N=C/c1cccnc1)c1ccc([N+](=O)[O-])cc1	3	-3	-1	-4	-3
CC(C)(C)[C@H]1COC(=O)CCC/C=C/C[C@H](CC(=O)N(CCO)Cc2ccccc2)C(=O)N1	7	-7	0	-1	-3
O=C1CSC(c2cccnc2)N1Cc1ccc(Cl)c(Cl)c1 (stereo not given)	6	-6	0	0	4
CCOc1ccc2nc(SCC(=O)c3ccc(O)cc3O)sc2c1	24	-24	nt	3	36*
COc1ccc(/C=C/C(=O)NCC(=O)N/N=C/c2cc(Br)ccc2OC)cc1	-78	78*	-2	18	-4
COc1cc(OC)cc(C(=O)NC(C)CNc2ccc(Cl)cc2[N+](=O)[O-])c1 (stereo not given)	-79	79*	-1	-6	-12
CCCN1C(=O)c2cc(C(=O)Nc3ccc(OC)cc3OC)ccc2C1Nc1ccc(OC)cc1OC (stereo not given)	-74	74*	-2	-15	-7
Cc1cccc(C(=O)OCC(=O)Nc2c(C)n(C)n(-c3ccccc3)c2=O)c1O	nt	-7	-1	-8	-2
C=CCn1c(SCC(=O)O)nc2sc(CC)cc2c1=O	4	-4	1	-3	nt
